19 compounds from ChEMBL document CHEMBL1157555, “Synthesis and pharmacological evaluation of novel 1,3,8- and 1,3,7,8-substituted xanthines as adenosine receptor antagonists” (Bioorg Med Chem, 2010) can be followed below.

In one experiment the target is T1, Adenosine receptor A1 (Homo sapiens, UniProt P30542).
T1 sequence (P30542 whole entry): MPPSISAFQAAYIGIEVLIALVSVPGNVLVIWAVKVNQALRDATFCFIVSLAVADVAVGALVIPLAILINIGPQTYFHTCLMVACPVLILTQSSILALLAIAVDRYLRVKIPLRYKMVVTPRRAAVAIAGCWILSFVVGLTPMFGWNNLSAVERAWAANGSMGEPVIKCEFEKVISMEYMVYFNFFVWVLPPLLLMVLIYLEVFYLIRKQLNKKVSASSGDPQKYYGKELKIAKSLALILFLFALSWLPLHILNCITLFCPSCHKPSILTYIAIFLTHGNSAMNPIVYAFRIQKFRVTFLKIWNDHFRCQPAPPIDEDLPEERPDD
Nature of the experiment: Displacement of [3H]DPCPX from human recombinant adenosine A1 receptor expressed in CHO cells by microplate beta scintillation counter. The experiment is classed as cell-based. In a few lines:
(§1)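 Membranes from CHO cells expressing human A1 were labelled with 2 nM [3H]DPCPX. Non-specific binding was defined with (R)-PIA. Incubation ran 60 min at 25 °C, then samples were filtered and counted by beta scintillation. IC50 came from non-linear regression, and Ki from Cheng–Prusoff. Weak or poorly soluble compounds were reported as % inhibition of specific binding at a single concentration. Mean of 3 experiments, each in duplicate.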

The target of another experiment is T2, Adenosine receptor A2b (Homo sapiens, UniProt P29275).
T2 sequence (P29275 whole entry): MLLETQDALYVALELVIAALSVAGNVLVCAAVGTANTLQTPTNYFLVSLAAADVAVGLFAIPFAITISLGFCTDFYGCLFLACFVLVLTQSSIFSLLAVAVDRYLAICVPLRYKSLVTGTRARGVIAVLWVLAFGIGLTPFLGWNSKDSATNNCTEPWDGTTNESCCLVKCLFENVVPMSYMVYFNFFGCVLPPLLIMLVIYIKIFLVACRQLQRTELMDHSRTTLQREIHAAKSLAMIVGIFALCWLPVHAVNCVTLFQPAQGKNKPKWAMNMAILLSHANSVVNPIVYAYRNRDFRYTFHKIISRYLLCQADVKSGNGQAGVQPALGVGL
Nature of the experiment: Displacement of [3H]DPCPX from human recombinant adenosine A2B receptor expressed in HEK293 cells by microplate beta scintillation counter. The experiment is classed as cell-based. In a few lines: (§2)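 Membranes from HEK-293 cells expressing human A2B were labelled with 35 nM [3H]DPCPX. Incubation ran 30 min at 25 °C, followed by filtration and beta scintillation counting. IC50 was fitted by non-linear regression and converted to Ki by Cheng–Prusoff. Weak or poorly soluble compounds were given as % inhibition of specific binding at a single concentration. n = 3, each in duplicate.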
In general terms: In a radioligand displacement assay an active substance lowers the binding of a labelled ligand.

In experiment [1] the target is T3, Adenosine receptor A3 (Homo sapiens) (UniProt P0DMS8).
T3 sequence (whole entry): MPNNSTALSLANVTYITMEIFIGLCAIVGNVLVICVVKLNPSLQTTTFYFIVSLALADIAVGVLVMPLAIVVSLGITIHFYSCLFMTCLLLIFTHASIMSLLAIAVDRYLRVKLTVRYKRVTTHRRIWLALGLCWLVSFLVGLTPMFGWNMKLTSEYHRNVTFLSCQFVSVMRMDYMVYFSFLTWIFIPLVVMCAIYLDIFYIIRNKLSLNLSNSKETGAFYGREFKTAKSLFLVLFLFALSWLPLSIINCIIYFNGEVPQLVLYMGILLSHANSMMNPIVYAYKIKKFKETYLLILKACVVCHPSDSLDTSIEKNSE
Nature of the experiment: Displacement of [3H]NECA from human recombinant adenosine A3 receptor expressed in human HeLa cells at 1 uM by microplate beta scintillation counter. The experiment is classed as cell-based. In a few lines: (§3)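 HeLa-A3 cell membranes were labelled with 30 nM [3H]NECA. Non-specific binding was defined with (R)-PIA. After 180 min at 25 °C, samples were filtered and counted by beta scintillation. Ki was calculated by Cheng–Prusoff from IC50 obtained by non-linear regression. Weak or poorly soluble compounds were reported as % inhibition of specific binding at a single concentration. Mean of 3 experiments in duplicate.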

The species entered for experiment [2] is Homo sapiens. The experiment in a line: Selectivity ratio of Ki for human adenosine A1 receptor to Ki for human adenosine A2B receptor. In a few lines: (§4)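 Ratios of Ki values at each human subtype to Ki at human A2B (HEK-293 membranes, [3H]DPCPX). Each Ki was derived by Cheng–Prusoff from IC50 of radioligand competition binding in membranes of transfected cells. Results are the mean of 3 experiments, each in duplicate.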

The species named for experiment [3] is Homo sapiens. Nature of the experiment: Selectivity ratio of Ki for human adenosine A2A receptor to Ki for human adenosine A2B receptor. In a few lines:
as §4

For experiment [4], the target named is T4, Adenosine receptor A2a (Homo sapiens, UniProt P29274). The experiment in a line: Displacement of [3H]ZM241385 from human recombinant adenosine A2A receptor expressed in human HeLa cells by microplate beta scintillation counter. The experiment is classed as cell-based. Put shortly: (§5)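 Competition used HeLa cell membranes expressing human A2A with [3H]ZM241385. Non-specific binding was set with NECA. Incubation was 30 min at 25 °C, then filtration and beta scintillation counting. IC50 from non-linear regression was converted to Ki (Cheng–Prusoff). Weak or poorly soluble compounds were reported as % inhibition of specific binding at a single concentration. Three experiments, each in duplicate.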
T4 sequence (P29274 whole entry): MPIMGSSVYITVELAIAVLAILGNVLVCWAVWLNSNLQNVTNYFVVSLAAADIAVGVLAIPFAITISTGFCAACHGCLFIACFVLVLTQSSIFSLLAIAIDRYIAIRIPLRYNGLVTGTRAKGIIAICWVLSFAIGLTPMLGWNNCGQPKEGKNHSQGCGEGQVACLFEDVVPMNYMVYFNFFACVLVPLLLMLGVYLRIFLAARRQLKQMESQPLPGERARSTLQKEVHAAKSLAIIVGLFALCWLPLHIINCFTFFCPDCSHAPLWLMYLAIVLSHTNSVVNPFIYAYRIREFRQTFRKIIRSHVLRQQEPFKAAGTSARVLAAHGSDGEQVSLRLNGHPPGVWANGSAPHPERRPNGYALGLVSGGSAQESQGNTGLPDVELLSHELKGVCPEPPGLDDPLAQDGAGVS

For the next experiment, the target named is T5, Adenosine receptor A3 (Homo sapiens, UniProt P0DMS8).
T5 sequence (P0DMS8 whole entry): T3 sequence (whole entry)
The experiment in a line: Displacement of [3H]NECA from human recombinant adenosine A3 receptor expressed in human HeLa cells by microplate beta scintillation counter. The experiment is classed as cell-based. In a few lines: as §3

The target in experiment [5] is T6, Adenosine receptor A2b (Homo sapiens) (UniProt P29275).
T6 sequence (whole entry): T2 sequence (P29275 whole entry)
The experiment in a line: Displacement of [3H]DPCPX from human recombinant adenosine A2B receptor expressed in HEK293 cells at 1 uM by microplate beta scintillation counter. The experiment is classed as cell-based. Put shortly: as §2

The target of experiment [6] is T4, Adenosine receptor A2a. The experiment in a line: Displacement of [3H]ZM241385 from human recombinant adenosine A2A receptor expressed in human HeLa cells at 1 uM by microplate beta scintillation counter. The experiment is classed as cell-based. Put shortly: as §5
The species entered for experiment [7] is Homo sapiens. The experiment in a line: Selectivity ratio of Ki for human adenosine A3 receptor to Ki for human adenosine A2B receptor. Put shortly:
as §4

The target of experiment [8] is T7, Adenosine receptor A1 (Homo sapiens) (UniProt P30542).
T7 sequence (whole entry): T1 sequence (P30542 whole entry)
Nature of the experiment: Displacement of [3H]DPCPX from human recombinant adenosine A1 receptor expressed in CHO cells at 1 uM by microplate beta scintillation counter. The experiment is classed as cell-based. Put shortly:
as §1

Molecules are shown by their SMILES.

One may read the Ki as a measure of affinity in units of concentration, obtained from inhibition or displacement. Take `CCn1c(=O)c2c(nc(Cc3cccs3)n2C)n(Cc2ccccc2)c1=O`: the results for the Ki at Adenosine receptor A1, at Adenosine receptor A2b and on Adenosine receptor A2a [4] were 389 nM, 372 nM and 759 nM, respectively. For the same compound, the Activity in experiment [1] was determined as 6%. The Ratio Ki in the experiment listed under Homo sapiens [2] turned out to be 1.1; in the experiment listed under Homo sapiens [3], 2.1.

In the case of `CCCn1c(=O)c2[nH]c(-c3ccccc3)nc2n(CC2CCCO2)c1=O` (centres undefined), the figures for the Ki on Adenosine receptor A1 and at Adenosine receptor A3 were 224 nM and 135 nM, respectively. Besides, the Activity was found to be 64% in experiment [5] and 37% at Adenosine receptor A2a [6].

Take `CCCn1c(=O)c2[nH]c(-c3ccccc3)nc2n(CCSCC)c1=O`: the Ki at Adenosine receptor A1 was 93.3 nM; at Adenosine receptor A2b, 191 nM; at Adenosine receptor A3, 117 nM; on Adenosine receptor A2a [4] it was 1450 nM. The Ratio Ki in the experiment listed under Homo sapiens [2] was 0.5; in the experiment listed under Homo sapiens [3], 7.6; in the experiment listed under Homo sapiens [7] it was 0.6.

Turning to `CCn1c(=O)c2c(nc(Cc3ccco3)n2C)n(Cc2ccccc2)c1=O`, the figures for the Ki at Adenosine receptor A2b and on Adenosine receptor A2a [4] were 282 nM and 1740 nM, respectively. Also, the figures for the Activity in experiment [1] and in [8] were 14% and 29%, respectively. Further, the Ratio Ki in the experiment filed under Homo sapiens [3] came to 6.2.

Consider `CCn1c(=O)c2c(nc(Cc3cccs3)n2C)n(Cc2cccs2)c1=O`, for which the Ki at Adenosine receptor A1 was 95.5 nM; on Adenosine receptor A2b, 35.5 nM; on Adenosine receptor A2a [4], 123 nM. Besides, in experiment [1], the Activity worked out at 1%. The Ratio Ki in the experiment listed under Homo sapiens [2] turned out to be 2.7; in the experiment filed under Homo sapiens [3] it was 3.5.

Take `Cn1c(=O)c2[nH]c(-c3cccs3)nc2n(CC2CCCCC2)c1=O`: the Ki at Adenosine receptor A1 is 219 nM. For the same compound, the Activity in [1] is 41%; in experiment [5] it was 34%; on Adenosine receptor A2a [6], 29%.

Turning to `CCCn1c(=O)c2[nH]c(-c3ccccc3)nc2n(CCS(=O)(=O)CC)c1=O`, the Ki at Adenosine receptor A1 and on Adenosine receptor A3 was 93.3 nM in each case. Further, the Activity was found to be 39% in experiment [5] and 3% on Adenosine receptor A2a [6].

As to `CCn1c(=O)c2[nH]c(Cc3cccs3)nc2n(Cc2cccs2)c1=O`, the Ki is 676 nM on Adenosine receptor A1, 138 nM at Adenosine receptor A2b, 813 nM on Adenosine receptor A3 and 3980 nM at Adenosine receptor A2a [4]. In addition, the Ratio Ki in the experiment listed under Homo sapiens [2] came out at 4.9; in the experiment filed under Homo sapiens [3] it was 28.9; in the experiment listed under Homo sapiens [7] it was 5.9.

Regarding `CCn1c(=O)c2c(nc(Cc3c(F)cccc3F)n2C)n(Cc2cccs2)c1=O`, the figures for the Ki at Adenosine receptor A1, on Adenosine receptor A2b and at Adenosine receptor A2a [4] were 120 nM, 135 nM and 178 nM, respectively. Further, the Activity in [1] stood at 20%. Moreover, the Ratio Ki worked out at 0.9 in the experiment filed under Homo sapiens [2] and 1.3 in the experiment listed under Homo sapiens [3].

As for `CCSCCn1c(=O)n(CC)c(=O)c2[nH]c(-c3ccccc3)nc21`, the Ki on Adenosine receptor A1 was 148 nM; at Adenosine receptor A2b, 479 nM; at Adenosine receptor A3, 407 nM. The Ratio Ki came out at 0.3 in the experiment listed under Homo sapiens [2] and 0.9 in the experiment listed under Homo sapiens [7]. The Activity at Adenosine receptor A2a [6] amounted to 12%.

Regarding `CCCn1c(=O)c2[nH]c(-c3ccccc3)nc2n(CC[S+]([O-])CC)c1=O` (centres undefined), the Ki at Adenosine receptor A1 is 195 nM; at Adenosine receptor A2b, 589 nM; on Adenosine receptor A3 it was 245 nM. In addition, the Ratio Ki in the experiment listed under Homo sapiens [7] was found to be 0.4. Further, on Adenosine receptor A2a [6], the Activity was 9%.

For `CCn1c(=O)c2[nH]c(Cc3ccco3)nc2n(Cc2cccs2)c1=O`, on Adenosine receptor A1, the Ki was 407 nM. Further, the Activity in experiment [1] was 42%; in [5] it was 30%; at Adenosine receptor A2a [6], 19%.

As for `CCCn1c(=O)c2[nH]c(Cc3ccccc3)nc2n(CCOCC)c1=O`, the Activity in experiment [1] stood at 2%; in experiment [8], 22%; in experiment [5] it was 5%; on Adenosine receptor A2a [6], 13%.

As for `CCn1c(=O)c2[nH]c(Cc3ccccc3)nc2n(CC[S+]([O-])CC)c1=O` (centres undefined), the Activity came to 3% in experiment [1], 5% in [8], 0% in [5] and 0% on Adenosine receptor A2a [6].

As to `CCn1c(=O)c2c(nc(Cc3ccco3)n2C)n(Cc2cccs2)c1=O`, the Ki is 100 nM on Adenosine receptor A1, 26.9 nM at Adenosine receptor A2b and 219 nM on Adenosine receptor A2a [4]. For the same compound, in experiment [1], the Activity stood at 22%. The Ratio Ki in the experiment listed under Homo sapiens [2] was found to be 3.7; in the experiment filed under Homo sapiens [3], 8.1.

As for `CCCn1c(=O)c2[nH]c(Cc3ccccc3)nc2n(CC2CCCO2)c1=O` (centres undefined), the Activity turned out to be 10% in experiment [1], 2% in [8], 32% in experiment [5] and 24% on Adenosine receptor A2a [6].

`CCn1c(=O)c2[nH]c(Cc3cccs3)nc2n(Cc2ccccc2)c1=O`: the Activity in experiment [1] was 39%; in experiment [8] it was 22%; in experiment [5], 52%; on Adenosine receptor A2a [6] it was 6%.

Consider `CCCn1c(=O)c2c(nc(-c3ccccc3)n2C)n(CC2CCCO2)c1=O` (centres undefined), for which the Ki at Adenosine receptor A3 was 631 nM. In addition, the results for the Activity (in experiment [8]; in experiment [5]; on Adenosine receptor A2a [6]) were 38%, 41% and 25%, respectively.

`CCCn1c(=O)c2[nH]c(Cc3ccccc3)nc2n(CCSCC)c1=O`: the Activity turned out to be 1% in experiment [1], 33% in experiment [8], 12% in experiment [5] and 8% on Adenosine receptor A2a [6].
